The text below walks through data of publication PMC2947195 (Biochemical Journal, 2010).

What all share (format): cell-based
Assay [1] deals with T1, S313C hRFC (Ser^313 replaced with cysteine) (Homo sapiens, UniProt P41440, S313C).
T1 sequence (P41440 1-591 S313C): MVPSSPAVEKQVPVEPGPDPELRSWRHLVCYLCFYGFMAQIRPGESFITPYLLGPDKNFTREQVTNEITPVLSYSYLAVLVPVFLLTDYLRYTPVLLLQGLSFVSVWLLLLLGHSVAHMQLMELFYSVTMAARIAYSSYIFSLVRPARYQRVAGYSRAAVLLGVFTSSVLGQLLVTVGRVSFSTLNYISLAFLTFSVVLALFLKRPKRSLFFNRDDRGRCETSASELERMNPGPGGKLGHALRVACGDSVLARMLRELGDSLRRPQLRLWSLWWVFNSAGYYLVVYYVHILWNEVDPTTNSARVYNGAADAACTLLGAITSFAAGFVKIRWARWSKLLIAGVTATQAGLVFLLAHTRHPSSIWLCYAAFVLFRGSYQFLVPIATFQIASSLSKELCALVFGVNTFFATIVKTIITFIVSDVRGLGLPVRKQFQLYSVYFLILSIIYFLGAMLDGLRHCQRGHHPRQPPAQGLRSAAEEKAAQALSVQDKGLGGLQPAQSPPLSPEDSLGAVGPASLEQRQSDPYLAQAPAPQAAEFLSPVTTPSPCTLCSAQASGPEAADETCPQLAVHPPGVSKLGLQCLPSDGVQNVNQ
As to the kind of experiment: [3H]MTX uptake in transiently transfected R5 HeLa cells. The procedure, abridged:
(§1)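 Human R5 HeLa cells (transport-defective) were transiently transfected with Lipofectamine Plus, split at 24 h and assayed 24 h later. Uptake of 0.5 μM [3H]MTX ran for 2 min at 37 °C in HSM buffer (20 mM Hepes, 235 mM sucrose, pH 7.14 with MgO). Uptake was stopped with ice-cold PBS and cells solubilized in 0.5 M NaOH. Values in pmol/mg protein were normalized to HA-blot hRFC levels. Three experiments, means±S.E.M.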

Assay [2] concerns the target T2, S313T hRFC (Homo sapiens, UniProt P41440, S313T).
T2 sequence (P41440 1-591 S313T): T1 sequence (P41440 1-591 S313C) with C313T
Briefly: [3H]MTX transport kinetics. In outline:
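Human hRFC-null K500E (K562 subline) cells were electroporated (155 V, 1000 μF) with wt or Ser313-mutant hRFC. Stable clones were selected in soft agar with G418 (1 mg/ml). [3H]MTX uptake was measured over 180 s in HBSS at 37 °C in a shaking water bath and expressed as pmol/mg protein (Lowry). Kt and Vmax came from Lineweaver–Burk plots, with Vmax normalized to densitometric Western blot hRFC levels. Three experiments, means±S.E.M.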

The target in assay [3] is T2, S313T hRFC. Briefly: [3H]MTX uptake in transiently transfected R5 HeLa cells. As to conditions: 0.5 μM [3H]MTX, 2 min, 37 °C, normalized to hRFC protein on Western blots. (In western blotting, separated proteins are transferred to a membrane and probed.)
For assay [4], the target named is T3, S313F hRFC (Ser^313 replaced with phenylalanine) (Homo sapiens, UniProt P41440, S313F).
T3 sequence (P41440 1-591 S313F): T1 sequence (P41440 1-591 S313C) with C313F
As to the kind of experiment: [3H]MTX uptake in transiently transfected R5 HeLa cells. In outline:
as §1

Numbering of substitutions follows the chain as printed.

`CN(Cc1cnc2nc(N)nc(N)c2n1)c1ccc(C(=O)N[C@@H](CCC(=O)O)C(=O)O)cc1` [MTX, methotrexate]: the MTX transport result in assay [1] and in assay [4] was “abolished” each time. Besides, the “Vmax (normalized)/Kt” value at S313T hRFC [2] is 0.43. In addition, the Kt at S313T hRFC [2] (K500E stable transfectant, mean±S.E.M., n=3) came out at 2.11 ± 0.54 µM. Besides, at S313T hRFC [2] (Vmax normalized to relative hRFC level on Western blots), the “Normalized Vmax” value amounted to 0.91±0.16. The “[3H]MTX transport activity relative to wt hRFC” value on S313T hRFC [3] is on record as ~ 8%.
